Most compounds without a hit are left out; they make up all but 2.3% or so of the library.
ERp5 block = inhibitors of ERp5-driven insulin aggregation, primary screen, biochemical, turbidity, absorbance 650 nm, single point. Protein disulfide-isomerase A6 (Homo sapiens), Q15084. 90 min. inhibition, % at 9.99 µM. 350,000 tested, 0.05% active. AID 651711, 2012;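 active = mean replicate inhibition above about 25%, with every replicate also reaching it, limit read from the data, passing the limit was not always enough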
Target sequence (Q15084 whole entry, looked up): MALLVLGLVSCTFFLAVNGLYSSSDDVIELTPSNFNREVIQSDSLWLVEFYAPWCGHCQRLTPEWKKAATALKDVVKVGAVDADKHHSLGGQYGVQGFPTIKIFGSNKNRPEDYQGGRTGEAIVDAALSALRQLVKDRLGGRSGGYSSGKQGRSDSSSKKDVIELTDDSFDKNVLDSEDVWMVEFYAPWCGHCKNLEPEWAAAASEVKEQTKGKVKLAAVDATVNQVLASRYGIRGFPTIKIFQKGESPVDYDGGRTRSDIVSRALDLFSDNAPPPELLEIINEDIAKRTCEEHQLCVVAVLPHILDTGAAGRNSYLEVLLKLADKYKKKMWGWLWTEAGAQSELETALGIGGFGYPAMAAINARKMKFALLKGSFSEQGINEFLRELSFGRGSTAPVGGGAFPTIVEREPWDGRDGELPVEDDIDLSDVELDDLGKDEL
DENV2 CPE = inhibitors of DENV2 cytopathic effect, primary screen, cell-based, plate reader, single concentration; DENV2-infected cells, cytopathic effect rescue; CPE inhibition, % at 9.99 µM; 350,000 tested, 1.7% active; AID 651640, 2012; in the data active = CPE inhibition above about 20%, passing the limit was not always enough; tested in BHK-21 cells;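 also: 0% = median of neutral control wells and 100% = median of positive control wells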
F508del corr = F508del CFTR correction, initial screen, CFBE line, single point. CFBE cells, YFP halide quenching; stimulated with forskolin plus potentiator P3; % fluorescence drop versus neutral controls. activity (quench increase), % at 7.58 µM. 350,000 tested, 0.36% active. AID 720511, 2013;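 active = mean added fluorescence quench of at least 8% versus neutral control, with both replicates also reaching 8%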;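 also: cells transiently co-express mutant CFTR-F508del with the halide-sensitive YFP; corrector assay measuring rescue of mutant channel to the surface after 24 h compound exposure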
C2C12 statin = suppressors of statin myotoxicity in C2C12 myotubes, primary screen, cell-based, single point, plate reader. C2C12 myotubes + simvastatin, ATP luminescence, 48 h; scaled: DMSO 0, geranylgeraniol control 100. rescue of ATP level, % at 7.49 µM. 330,000 tested, 0.78% active. AID 602340, 2012;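 active = mean ATP rescue above about 67%, or every replicate alone reaching that limit, limit read from the data, passing the limit was not always enough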;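 also: myotubes were challenged with 10 µM simvastatin during compound exposure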
PDI inh = inhibitors of human PDI, primary screen, biochemical, turbidity, single point, plate reader; Protein disulfide-isomerase (Homo sapiens), P07237; PDI insulin aggregation turbidity, A650, 90 min; inhibition, % at 10 µM; 350,000 tested, 0.052% active; AID 588391, 2011;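 active = mean inhibition across replicates of 30% or more, whatever share of single replicates reach that level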
Cneo AK release = Cryptococcus neoformans cell lysis inducers, primary screen, AK release luminescence, single concentration. 360,000 tested, 0.2% active. C. neoformans lysis, adenylate kinase release luminescence, 4 h; normalised: neutral wells 0, clomiphene wells 100. lysis activity, % at 15 µM. AID 651654, 2012;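 active = mean lysis activity across replicates of at least 80%, whatever share of replicates individually reach that level; inactive = mean lysis activity below 80%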
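Test system: log-phase Cryptococcus neoformans yeast cells; Quantity: yeast cell density of 5 × 10^6 cells/mL; Buffer or medium: YPD; Doses: single compound concentration per well; Timing: 4 h at 37 °C static, read 1 h later; Measured by: AK luminescence; Read-out basis: lysis from increased AK signal; Control set: Clomiphene as positive control.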
* hit, by the source's call; ? = inconclusive; . = not tested or not shown; ! = not confirmed by another sample.

SMILES	ERp5 block	DENV2 CPE	F508del corr	C2C12 statin	PDI inh	Cneo AK release
C[C@H](NC(=O)c1ncn(Cc2ccccc2)c1C(=O)N[C@@H](C)c1ccccc1)c1ccccc1	1	75*	-2	1	1	2
C[C@H](CO)N1C[C@H](C)[C@@H](CN(C)Cc2ccc(Cl)c(Cl)c2)Oc2ccc(NS(=O)(=O)c3ccc(Cl)cc3)cc2CC1=O	1	-16	8	84*	.	-1
C[C@H](CO)N1C[C@H](C)[C@@H](CN(C)C(=O)NC2CCCCC2)Oc2ccc(NS(C)(=O)=O)cc2C1=O	3	29*!	-1	3	10	-1
CCN(CC)C(=O)CN(c1ccc(F)c(Cl)c1)S(C)(=O)=O	.	.	.	70*	-12	18
C[C@@H](NC(=O)C[C@@H]1C=C[C@@H](NC(=O)C2CCOCC2)[C@@H](CO)O1)c1ccccc1	5	13	-2	-2	.	0
O=C1C=C(c2cccs2)CC(c2cccs2)C1n1cnc([N+](=O)[O-])c1 (stereo not given)	.	.	.	0	0	3
COc1ccc(-n2nnnc2C2(C)CCC(=O)N2Cc2ccccc2)cc1 (stereo not given)	-4	63*	-1	.	.	.
CC(C)CCNC(=O)C(=O)NCCC1=CCCCC1	5	1	.	-2	-4	-4
C[C@@H]1CN([C@@H](C)CO)C(=O)Cc2cc(NC(=O)CCCCCC(=O)Nc3ccccc3N)ccc2O[C@@H]1CN(C)C(=O)Nc1ccc2c(c1)OCO2	1	-6	-2	5	.	-1
CCCNC(=O)N1[C@H](C#N)[C@H](c2ccc(C#Cc3ccc(F)cc3)cc2)[C@H]1CO	-7	-15	3	-9	.	-4
CC(C)(C)c1ccc(Nc2n[nH]c3ccccc23)cc1	10	66*	-3	-29	.	-4
CCC(=O)N1CC2(CN(C(=O)CN3CCOCC3)C2)c2c([nH]c3cc(OC)ccc23)[C@@H]1CO	1	-7	0	.	.	.
Cc1c(Cl)cccc1NC(=O)CC1Oc2ccccc2NC1=O (stereo not given)	0	35*	5	10	-1	.
Cc1cccc(NC2=NC(C)(C)N=C(N)N2)c1C	.	.	.	112*	-5	-5
C=CCN1c2ccccc2[C@]23C[C@@H](C(=O)OC)N(C(=O)c4cccs4)C2=NC(C(=O)OC)=C(C(=O)OC)[C@H]13	-2	-4	8.0*	-3	2	-1
COC(=O)C(CC#Cc1ccc2c(c1)[C@]1(C(=O)N2)[C@H](c2ccccc2OCCO)N2[C@H](c3ccccc3)[C@H](c3ccccc3)OC(=O)[C@H]2[C@@H]1C(=O)N1CCc2cc(OC)c(OC)cc2C1)C(=O)OC	-7	-5	0	.	.	64
COCC(=O)Nc1ccc2c(c1)C(=O)N(C)[C@@H]1CC[C@H](CC(=O)NCCc3ccncc3)O[C@@H]1CO2	-2	12	-2	-52	.	1
COc1ccc(-c2ccc(C3[C@@H]4CN(S(=O)(=O)c5cccc(C)c5)C[C@H]3N4)cc2)cc1 (stereo not given in full)	12	-5	3	.	.	.
C[C@H](CO)N1C[C@H](C)[C@H](CN(C)Cc2ccc(C(=O)Nc3ccccc3N)cc2)Oc2ccc(N(C)C)cc2C1=O	2	-13	1	83*	.	-2
c1ccn2c(c1)nc1c2nc2ccccn21	.	.	.	168*	9	1
Brc1ccc(-c2noc(CCc3ccccc3)n2)o1	2	56*	-2	3	.	-1
Cc1ccccc1S(=O)(=O)N1CC[C@@H]2[C@H](CO)Nc3ccc(-c4ccc(C#N)cc4)cc3[C@@H]21	-1	25*	-1	2	.	-1
Cc1ccc(S(=O)(=O)N(C)C[C@@H]2Oc3ccc(NC(=O)CCCCCC(=O)Nc4ccccc4N)cc3C(=O)N([C@H](C)CO)C[C@H]2C)cc1	10	0	-2	.	.	.
CCC(=O)N[C@@H]1C=C[C@H](CC(=O)NCC2CCCCC2)O[C@@H]1CO	7	?	1	2	.	0
